pIC50: −log10 of the molar value. Active and inactive are the calls of the source. The rule behind the calls is not given here.
Experiments:
[1] = target: DNA topoisomerase 2-alpha (Homo sapiens) (UniProt P11388); test: Inhibition of topoisomerase 2-mediated KDNA decatenation at 25 uM after 30 mins by gel electrophoretic analysis
Procedure, shortened: (§1)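 Eukaryotic Topo II decatenation of kDNA (0.1 μg) in Tris-HCl 50 mM pH 8.0, NaCl 150 mM, MgCl2 10 mM, DTT 0.5 mM, ATP 2 mM with compound at 1–25 μM final, 30 min at 37 °C; stopped with sarkosyl buffer; products resolved on 1% agarose with ethidium bromide.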

CCRF-CEM [2] = test: Inhibition of cell proliferation of human CCRF-CEM cells at 1 uM after 96 to 120 hrs by CellTiter assay; type: functional
HT-29 [3] = test: Inhibition of cell proliferation of human HT-29 cells at 1 uM after 96 to 120 hrs by CellTiter assay; type: functional
MDA-MB-468 [4] = test: Inhibition of cell proliferation of human MDA-MB-468 cells at 1 uM after 96 to 120 hrs by CellTiter assay; type: functional
MDA-MB-361 [5] = test: Inhibition of cell proliferation of human MDA-MB-361 cells at 1 uM after 96 to 120 hrs by CellTiter assay; type: functional
SK-OV-3 [6] = test: Inhibition of cell proliferation of human SKOV3 cells at 1 uM after 96 to 120 hrs by CellTiter assay; type: functional
CCRF-CEM [7] = test: Inhibition of cell proliferation of human CCRF-CEM cells at 1 uM by CellTiter assay; type: functional, cell-based; details: TDE = time-dependent effect
HT-29 [8] = test: Inhibition of cell proliferation of human HT-29 cells at 1 uM by CellTiter assay; type: functional, cell-based; details: TDE = time-dependent effect
MDA-MB-468 [9] = test: Inhibition of cell proliferation of human MDA-MB-468 cells at 1 uM by CellTiter assay; type: functional, cell-based; details: TDE = time-dependent effect
MDA-MB-361 [10] = test: Inhibition of cell proliferation of human MDA-MB-361 cells at 1 uM by CellTiter assay; type: functional, cell-based; details: TDE = time-dependent effect
SK-OV-3 [11] = test: Inhibition of cell proliferation of human SKOV3 cells at 1 uM by CellTiter assay; type: functional, cell-based; details: TDE = time-dependent effect
CCRF-CEM [12] = test: Growth inhibition of human CCRF-CEM cells at 1 uM after 96 hrs by CellTiter assay; type: functional, cell-based
HT-29 [13] = test: Growth inhibition of human HT-29 cells at 1 uM after 96 hrs by CellTiter assay; type: functional, cell-based
MDA-MB-468 [14] = test: Growth inhibition of human MDA-MB-468 cells at 1 uM after 96 hrs by CellTiter assay; type: functional, cell-based
MDA-MB-361 [15] = test: Growth inhibition of human MDA-MB-361 cells at 1 uM after 96 hrs by CellTiter assay; type: functional, cell-based
SK-OV-3 [16] = test: Growth inhibition of human SKOV3 cells at 1 uM after 96 hrs by CellTiter assay; type: functional, cell-based
CCRF-CEM [17] = test: Inhibition of cell proliferation of human CCRF-CEM cells after 96 hrs by CellTiter assay; type: functional, cell-based
MDA-MB-468 [18] = test: Inhibition of cell proliferation of human MDA-MB-468 cells at 1 uM after 120 hrs by CellTiter assay; type: functional; details: MDA-MB-468, 120 h
SK-OV-3 [19] = test: Cellular uptake in doxorubicin-resistant human SKOV3 cells at 5 uM after 30 mins by FACS analysis relative to doxorubicin; type: ADME, cell-based; details: sk-ov-3, 0.5 h
Procedure, shortened: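 SK-OV-3 cells plated overnight in EMEM (2 × 10^5 cells/well); compound 5 μM added in opti-MEM, 30 min at 37 °C; cells trypsinized, PBS-washed, analysed by flow cytometry on FL2 channel; mean fluorescence of 10000 cells; triplicate.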

[20] = Drug uptake in doxorubicin-resistant human SKOV3 cell cytoplasm at 5 uM after 1 hr by confocal microscopic analysis; type: ADME, cell-based; details: sk-ov-3, 1 h
Procedure, shortened: (§2)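 Coverslip-grown SK-OV-3 cells (seeded overnight, EMEM) treated with 5 μM compound in opti-MEM for 1 h at 37 °C, PBS-washed three times, mounted and imaged by laser scanning confocal microscopy using rhodamine and phase contrast channels for Dox fluorescence.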

[21] = Cellular uptake in doxorubicin-resistant human SKOV3 cells at 5 uM incubated for 1 hr followed by incubation with fresh media for 24 hrs measured by confocal microscopic analysis; type: ADME, cell-based, Cytoplasm; details: sk-ov-3, 1 h
Procedure, shortened: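 SK-OV-3 cells seeded overnight on coverslips in EMEM, exposed to 5 μM compound in opti-MEM for 1 h at 37 °C, washed, then kept in fresh serum-containing medium 24 h; PBS-washed and imaged by laser scanning confocal microscopy, rhodamine and phase contrast channels.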

SK-OV-3 [22] = test: Cytotoxicity against human SKOV3 cells at 10 uM incubated for 1 hr followed by incubation in compound-free medium for 72 hrs by MTT assay; type: functional
Procedure, shortened: (§3)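 SK-OV-3 cells plated overnight at 5000 cells/well; exposed to compound (up to 10 μM), then medium replaced with drug-free medium for 72 h; MTT added 2 h, formazan read at 490 nm; % cytotoxicity = (OD untreated − OD treated)/OD untreated × 100.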

SK-OV-3 [23] = test: Cytotoxicity against human SKOV3 cells at 5 to 10 uM by MTT assay relative to doxorubicin; type: functional; procedure, shortened: as §3
[24] = target: DNA topoisomerase 2-alpha (Homo sapiens) (UniProt P11388); test: Inhibition of topoisomerase 2-mediated KDNA decatenation at 15 to 20 uM after 30 mins by gel electrophoretic analysis; procedure, shortened: as §1
[25] = Chemical stability of the compound in pH 8, reaction buffer containing Tris-HCl, NaCl, MgCl2, dithiothreitol and ATP; type: physicochemical
Procedure, shortened: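 Compound held in Topo II reaction buffer (Tris-HCl 50 mM pH 8.0, NaCl 150 mM, MgCl2 10 mM, DTT 0.5 mM, ATP 2 mM) without enzyme; hydrolysis followed by HPLC.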

[26] = Half life in fetal bovine serum at 1 mM by HPLC analysis; type: ADME, cell-free, Bos taurus; details: cattle
Procedure, shortened: (§4)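 Compound (50 μL of 1 mM DMSO stock) incubated in 1 mL of 100% FBS or PBS pH 7.0 at 37 °C with shaking; aliquots taken from 10 min to 96 h, diluted with water, analysed by HPLC at 490 nm; peak areas give % remaining and % released Dox.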

[27] = Half life in PBS at 1 mM by HPLC analysis; type: physicochemical; procedure, shortened: as §4
CCRF-CEM [28] = test: Drug metabolism in human CCRF-CEM cells assessed as doxorubicin formation at 1 uM by HPLC analysis; type: ADME, cell-based; details: TDE = time-dependent effect
Procedure, shortened: (§5)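 CCRF-CEM cells grown in serum-free RPMI, exposed to 1 μM compound 4 h at 37 °C, then moved to drug-free serum-free RPMI for set times; pellets washed with ice-cold PBS, extracted with methanol/chloroform/isopropanol (4:3:1), filtered; parent and released Dox quantified by HPLC at 490 nm.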

[29] = Drug metabolism in human CCRF-CEM cells assessed as compound hydrolysis at 1 uM after 12 hrs by HPLC analysis; type: ADME, cell-based; details: read-out: Drug metabolism; procedure, shortened: as §5
[30] = Drug metabolism in human CCRF-CEM cells assessed as compound hydrolysis at 1 uM after 48 hrs by HPLC analysis; type: ADME, cell-based; details: read-out: Drug metabolism; procedure, shortened: as §5
SK-OV-3 [31] = test: Cytotoxicity against human SKOV3 cells at > = 100 nM after 72 hrs by MTT assay; type: functional, cell-based; procedure, shortened: as §3
Serum = test: Binding affinity to serum proteins in fetal bovine serum at 1 mM; type: ADME, cell-free, Bos taurus; details: cattle, 1000 µM
[32] = Drug metabolism in fetal bovine serum assessed as compound hydrolysis at 1 uM after 12 hrs by HPLC analysis
[33] = Drug metabolism in fetal bovine serum assessed as compound hydrolysis at 1 uM after 48 hrs by HPLC analysis
[34] = Drug uptake in doxorubicin-resistant human SKOV3 cell nucleus at 5 uM after 1 hr by confocal microscopic analysis; type: ADME, cell-based; details: sk-ov-3, 1 h; procedure, shortened: as §2
SK-OV-3 [35] = test: Cytotoxicity against human SKOV3 cells at 10 uM incubated for 2 hrs followed by incubation in compound-free medium for 72 hrs by MTT assay; type: functional; procedure, shortened: as §3
SK-OV-3 [36] = test: Cytotoxicity against human SKOV3 cells after 48 hrs; type: functional, cell-based; details: SK-OV-3, 48 h
[37] = target: DNA topoisomerase 2-alpha (Homo sapiens) (UniProt P11388); details: 5 uM

Sequence of DNA topoisomerase 2-alpha (Homo sapiens) (P11388 whole entry): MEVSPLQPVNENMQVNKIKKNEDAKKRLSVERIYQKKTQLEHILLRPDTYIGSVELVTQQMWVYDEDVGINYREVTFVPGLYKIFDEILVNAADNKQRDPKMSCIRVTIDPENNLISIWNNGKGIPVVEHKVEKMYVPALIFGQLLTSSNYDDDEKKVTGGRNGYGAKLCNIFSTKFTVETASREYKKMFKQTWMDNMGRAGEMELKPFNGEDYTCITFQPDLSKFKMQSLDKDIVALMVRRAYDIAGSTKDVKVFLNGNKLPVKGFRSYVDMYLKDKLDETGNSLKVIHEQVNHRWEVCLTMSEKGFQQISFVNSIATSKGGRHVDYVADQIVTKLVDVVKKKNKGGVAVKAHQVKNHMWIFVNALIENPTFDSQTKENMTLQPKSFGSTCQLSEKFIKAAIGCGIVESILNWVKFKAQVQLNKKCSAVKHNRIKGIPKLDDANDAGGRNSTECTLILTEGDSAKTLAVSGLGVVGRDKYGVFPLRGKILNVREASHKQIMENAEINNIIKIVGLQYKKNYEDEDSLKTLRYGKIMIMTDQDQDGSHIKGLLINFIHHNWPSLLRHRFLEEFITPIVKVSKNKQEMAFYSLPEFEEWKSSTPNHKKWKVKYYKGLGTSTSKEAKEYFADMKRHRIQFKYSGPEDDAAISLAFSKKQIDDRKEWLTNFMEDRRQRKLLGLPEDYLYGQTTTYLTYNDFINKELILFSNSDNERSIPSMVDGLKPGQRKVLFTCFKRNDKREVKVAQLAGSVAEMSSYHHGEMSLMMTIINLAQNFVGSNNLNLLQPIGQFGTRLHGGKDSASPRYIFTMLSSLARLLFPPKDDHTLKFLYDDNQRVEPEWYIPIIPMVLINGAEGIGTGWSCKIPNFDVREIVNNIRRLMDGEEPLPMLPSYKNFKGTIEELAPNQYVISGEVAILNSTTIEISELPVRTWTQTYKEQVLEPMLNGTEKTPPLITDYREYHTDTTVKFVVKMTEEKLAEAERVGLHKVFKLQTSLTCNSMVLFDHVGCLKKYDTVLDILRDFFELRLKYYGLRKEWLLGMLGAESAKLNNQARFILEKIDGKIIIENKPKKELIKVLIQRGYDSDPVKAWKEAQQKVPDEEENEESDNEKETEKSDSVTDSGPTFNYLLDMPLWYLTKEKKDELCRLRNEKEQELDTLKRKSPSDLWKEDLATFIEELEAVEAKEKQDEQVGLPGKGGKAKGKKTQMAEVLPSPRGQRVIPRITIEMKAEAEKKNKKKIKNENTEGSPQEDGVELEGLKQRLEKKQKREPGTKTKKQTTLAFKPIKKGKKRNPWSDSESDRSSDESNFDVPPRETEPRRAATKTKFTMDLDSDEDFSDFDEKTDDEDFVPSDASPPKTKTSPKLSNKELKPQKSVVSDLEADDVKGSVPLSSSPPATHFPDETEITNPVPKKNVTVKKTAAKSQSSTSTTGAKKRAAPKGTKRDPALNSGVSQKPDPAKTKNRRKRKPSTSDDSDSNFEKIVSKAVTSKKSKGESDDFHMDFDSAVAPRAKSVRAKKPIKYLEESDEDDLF

SMILES	inhibition at 1 µM (CCRF-CEM [2])	inhibition at 1 µM (HT-29 [3])	inhibition at 1 µM (MDA-MB-468 [4])	inhibition at 1 µM (MDA-MB-361 [5])	inhibition at 1 µM (SK-OV-3 [6])	inhibition (CCRF-CEM [7])	inhibition (HT-29 [8])	inhibition (MDA-MB-468 [9])	inhibition (MDA-MB-361 [10])	inhibition (SK-OV-3 [11])	growth inhibition (GI) (CCRF-CEM [12])	growth inhibition (GI) (HT-29 [13])	growth inhibition (GI) (MDA-MB-468 [14])	growth inhibition (GI) (MDA-MB-361 [15])	growth inhibition (GI) (SK-OV-3 [16])	pIC50 (CCRF-CEM [17])	further results
CCCCCCCCCCCCCCCC(=O)N[C@H]1C[C@H](O[C@H]2C[C@](O)(C(=O)CO)Cc3c(O)c4c(c(O)c32)C(=O)c2c(OC)cccc2C4=O)O[C@@H](C)[C@H]1O																	inhibition [1]: inactive
CCCCCCCCCCCCNC(=O)CCC(=O)OCC(=O)[C@]1(O)Cc2c(O)c3c(c(O)c2[C@@H](O[C@H]2C[C@H](N)[C@H](O)[C@H](C)O2)C1)C(=O)c1c(OC)cccc1C3=O	69%	60%	49%	66%	54%	tde	tde	tde	tde	tde	Active	Active	Active	Active	Active	7.12	
CCCCCCCCCCCCCCNC(=O)CCC(=O)OCC(=O)[C@]1(O)Cc2c(O)c3c(c(O)c2[C@@H](O[C@H]2C[C@H](N)[C@H](O)[C@H](C)O2)C1)C(=O)c1c(OC)cccc1C3=O	69%	60%	49%	66%	54%	tde	tde	tde	tde	tde	Active	Active	Active	Active	Active	7.11	inhibition at 1 µM (MDA-MB-468 [18]): 70.2%; fold change (FC) (SK-OV-3 [19]): 3; Drug uptake [20]: Active; Drug uptake [21]: Active; Activity (SK-OV-3 [22]): 67.1%; fold change (FC) (SK-OV-3 [23]): 1.4; inhibition [24]: Active; Stability [25]: Stable; half-life at 1000 µM [26]: 8.3 h; half-life at 1000 µM [27]: 19.3 h; Drug metabolism (CCRF-CEM [28]): tde; metabolised at 12 h, 1 µM [29]: > 75%; metabolised at 48 h, 1 µM [30]: 98%; Activity (SK-OV-3 [31]): Active; PB (Serum): Not Active; metabolised at 12 h, 1 µM [32]: 20%; metabolised at 48 h, 1 µM [33]: 30%
CCCCCCCCCCNC(=O)CCC(=O)OCC(=O)[C@]1(O)Cc2c(O)c3c(c(O)c2[C@@H](O[C@H]2C[C@H](N)[C@H](O)[C@H](C)O2)C1)C(=O)c1c(OC)cccc1C3=O	69%	60%	49%	66%	54%	tde	tde	tde	tde	tde	Active	Active	Active	Active	Active	7.12	
CCCCCCCCCCCCCCOC(=O)CCC(=O)OCC(=O)[C@]1(O)Cc2c(O)c3c(c(O)c2[C@@H](O[C@H]2C[C@H](N)[C@H](O)[C@H](C)O2)C1)C(=O)c1c(OC)cccc1C3=O	69%	60%	49%	66%	54%	tde	tde	tde	tde	tde	Active	Active	Active	Active	Active	7.12	
CCCCCCCCCCCCCCCCNC(=O)CCC(=O)OCC(=O)[C@]1(O)Cc2c(O)c3c(c(O)c2[C@@H](O[C@H]2C[C@H](N)[C@H](O)[C@H](C)O2)C1)C(=O)c1c(OC)cccc1C3=O	69%	60%	49%	66%	54%	tde	tde	tde	tde	tde	Active	Active	Active	Active	Active	7.12	
COc1cccc2c1C(=O)c1c(O)c3c(c(O)c1C2=O)C[C@@](O)(C(=O)CO)C[C@@H]3O[C@H]1C[C@H](N)[C@H](O)[C@H](C)O1 [DOXORUBICIN]																7.35	inhibition at 1 µM (MDA-MB-468 [18]): 69.1%; Drug uptake [34]: Active; Drug uptake [21]: Not Active; Activity (SK-OV-3 [35]): 51.5%; pIC50 (SK-OV-3 [36]): 5.30; inhibition [37]: Active
COc1cccc2c1C(=O)c1c(O)c3c(c(O)c1C2=O)C[C@@](O)(C(=O)COC(=O)CCC(=O)O)C[C@@H]3O[C@H]1C[C@H](N)[C@H](O)[C@H](C)O1	69%	60%	49%	66%	54%	tde	tde	tde	tde	tde	Active	Active	Active	Active	Active	7.12	

From ChEMBL document CHEMBL2021810, “Synthesis, anticancer activities, and cellular uptake studies of lipophilic derivatives of doxorubicin succinate” (J Med Chem, 2012)
